Data from ChEMBL document CHEMBL4811273, “Discovery of a novel series of GPR119 agonists: Design, synthesis, and biological evaluation of N-(Piperidin-4-yl)-N-(trifluoromethyl)pyrimidin-4-amine derivatives” (Bioorg Med Chem, 2021).
Values after ≈ are worked out from the molar mass of the structure shown. Active and inactive are the calls of the source. The rule behind the calls is not given here.

Tests used:
[1] = target: T1, Glucose-dependent insulinotropic receptor (Homo sapiens, UniProt Q8TDV5); assay: Agonist activity at human GPR119 expressed in CHO cells co-expressing cyclic AMP response element-luciferase reporter gene incubated for 2 hrs by steady-glo luciferase assay; type: functional, cell-based
T1 sequence (Q8TDV5 whole entry): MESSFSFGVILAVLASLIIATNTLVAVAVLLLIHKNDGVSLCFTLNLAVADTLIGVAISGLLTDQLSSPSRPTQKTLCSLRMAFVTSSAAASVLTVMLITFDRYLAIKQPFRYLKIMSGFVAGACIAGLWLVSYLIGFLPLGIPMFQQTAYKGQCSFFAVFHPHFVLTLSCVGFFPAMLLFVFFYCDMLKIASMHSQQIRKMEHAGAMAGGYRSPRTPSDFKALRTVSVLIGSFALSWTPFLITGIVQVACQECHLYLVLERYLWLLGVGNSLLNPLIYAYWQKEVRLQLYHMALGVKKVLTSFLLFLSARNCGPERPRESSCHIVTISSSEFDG
How it was run: (§1)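 CHO cells stably expressing human or rat GPR119 were seeded at 10,000 cells/well in MEMα with 10% FBS and Geneticin and grown overnight at 37 °C. After one wash, cells were exposed to compounds at various concentrations in MEMα/20 mM HEPES/0.1% BSA for 2 h. cAMP-driven luciferase was read with Steady-Glo and normalized to vehicle and reference wells. EC50 is the mean, n = 2.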

[2] = Partition coefficient, logD between 1-octanol and pH 7.4 aqueous buffer by chromatographic analysis; type: physicochemical; details: 1-octanol/pH 7.4 aqueous buffer
How it was run: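 LogD between 1-octanol and aqueous buffer at pH 7.4 was determined by a chromatographic procedure adapted from a published method.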

[3] = Aqueous solubility of the compound at pH 6.8 by HPLC analysis; type: physicochemical; details: buffer
How it was run: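 DMSO stock solutions were added in small volumes to aqueous buffer at pH 6.8 and incubated. Precipitate was removed by filtration, and the filtrate was quantified by HPLC.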

hERG (KCNH2) = hERG (KCNH2) (Homo sapiens, UniProt Q12809); assay: Inhibition of human ERG expressed in CHO cells at 10 uM at holding potential of -80 mV by patch clamp method; type: cell-based; details: CHO cells expressing human ERG
[4] = Hepatic clearance in human liver microsomes measured up to 30 mins by LC/MS/MS analysis; type: ADME, Microsome; details: read-out: CLH
How it was run: (§2)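 Human or rat liver microsomes (0.2 mg/mL protein) were incubated with 1 μM compound in 50 mM potassium phosphate, pH 7.4. The reaction was started with an NADPH-generating system and stopped with acetonitrile at 15 and 30 min. Parent compound was quantified by LC/MS/MS, and CLint (μL/min/mg) was taken from the slope of the concentration–time plot.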

[5] = Hepatic clearance in rat liver microsomes measured up to 30 mins by LC/MS/MS analysis; type: ADME, Microsome; details: read-out: CLH; how it was run: as §2
[6] = Intrinsic clearance in human liver microsomes; type: ADME, Microsome; details: read-out: CLH; how it was run: as §2
[7] = target: T2, Glucose-dependent insulinotropic receptor (Rattus norvegicus, UniProt Q7TQN8); assay: Agonist activity at rat GPR119 expressed in CHO cells co-expressing cyclic AMP response element-luciferase reporter gene incubated for 2 hrs by steady-glo luciferase assay; type: functional, cell-based; how it was run: as §1
T2 sequence (Q7TQN8 whole entry): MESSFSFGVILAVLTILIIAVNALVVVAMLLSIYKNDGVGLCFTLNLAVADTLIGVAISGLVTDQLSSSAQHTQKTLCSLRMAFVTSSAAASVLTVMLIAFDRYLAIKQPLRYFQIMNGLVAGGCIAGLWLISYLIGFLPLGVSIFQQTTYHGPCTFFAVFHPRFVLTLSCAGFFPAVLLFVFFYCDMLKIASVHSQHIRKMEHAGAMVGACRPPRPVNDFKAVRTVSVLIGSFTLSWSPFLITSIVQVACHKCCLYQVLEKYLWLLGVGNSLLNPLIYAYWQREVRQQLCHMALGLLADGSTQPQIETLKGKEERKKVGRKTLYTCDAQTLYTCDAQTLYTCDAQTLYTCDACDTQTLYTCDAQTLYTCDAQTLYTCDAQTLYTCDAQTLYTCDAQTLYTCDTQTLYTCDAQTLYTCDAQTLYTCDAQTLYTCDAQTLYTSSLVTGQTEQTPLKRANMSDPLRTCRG

[8] = target: T2, Glucose-dependent insulinotropic receptor; assay: Agonist activity at rat GPR119 in golden hamster HIT-T15 cells assessed as induction of glucose-induced insulin secretion after 2 hrs by A1phaLISA; type: functional, cell-based
How it was run: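 Hamster HIT-T15 beta cells were seeded at 5 × 10^4 cells/well and pre-incubated 2 h in KRBH with 0.2% BSA. They were then incubated 2 h at 37 °C with compound in KRBH containing 0.2% fatty-acid-free BSA and 10 mmol/L glucose. Secreted insulin was quantified by AlphaLISA. EC50 from n = 2.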

[9] = target: T2, Glucose-dependent insulinotropic receptor; assay: Agonist activity at rat GPR119 in GLUTag cells assessed as induction of GLP-1 secretion after 2 hrs by ELISA; type: functional, cell-based
How it was run: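 Murine GLUTag L cells were seeded at 1 × 10^4 cells/well on poly-L-lysine and moved overnight to low-glucose DMEM. After a Hank's wash, cells were incubated 2 h at 37 °C with compound in KRBH containing 0.2% fatty-acid-free BSA and 10 mmol/L glucose. Active GLP-1 in the supernatant was measured by ELISA. EC50 from n = 2.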

[10] = Volume of distribution at steady state in rat at 0.1 mg/kg, iv administered as cassette dose by LC/MS/MS analysis; type: ADME, organism-based; details: in vivo
How it was run: (§3)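 Intravenous cassette dosing at 0.1 mg/kg in rats (the methods text says non-fasted mice). Plasma was obtained from blood samples, deproteinized, centrifuged, and analysed by LC/MS/MS.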

[11] = Clearance in rat at 0.1 mg/kg, iv administered as cassette dose by LC/MS/MS analysis; type: ADME, organism-based; details: in vivo; how it was run: as §3
[12] = AUC in […] at 1 mg/kg, po administered as cassette dose by LC/MS/MS analysis; type: ADME, organism-based, Rattus norvegicus; parameters: dose 1 mg/kg; details: in vivo
[13] = Mean residence time in rat at 1 mg/kg, po administered as cassette dose by LC/MS/MS analysis; type: ADME, organism-based; details: in vivo
How it was run: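 Rat cassette PK. Oral dose 1 mg/kg in 0.5% methylcellulose aqueous solution. The methods text says non-fasted mice. Blood was collected after dosing, and plasma was deproteinized and centrifuged. Compound in the supernatant was measured by LC/MS/MS.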

[14] = Oral bioavailability in […] at 1 mg/kg administered as cassette dose by LC/MS/MS analysis; type: ADME, organism-based, Rattus norvegicus; details: in vivo
Rattus norvegicus [15] = assay: Antidiabetic activity in NSTZ1.5 rat assessed as reduction in plasma glucose level at 0.3 to 3 mg/kg, po administered 60 mins prior to glucose challenge and measured up to 60 mins by OGTT; type: functional, organism-based; details: dose 0.3-3 mg/kg
Rattus norvegicus [16] = assay: Antidiabetic activity in orally dosed NSTZ1.5 rat assessed as reduction in insulin level administered 60 mins prior to glucose challenge and measured up to 60 mins by OGTT; type: functional, organism-based; details: dose 0.3-3 mg/kg

Chain of hERG (KCNH2) (Q12809 whole entry): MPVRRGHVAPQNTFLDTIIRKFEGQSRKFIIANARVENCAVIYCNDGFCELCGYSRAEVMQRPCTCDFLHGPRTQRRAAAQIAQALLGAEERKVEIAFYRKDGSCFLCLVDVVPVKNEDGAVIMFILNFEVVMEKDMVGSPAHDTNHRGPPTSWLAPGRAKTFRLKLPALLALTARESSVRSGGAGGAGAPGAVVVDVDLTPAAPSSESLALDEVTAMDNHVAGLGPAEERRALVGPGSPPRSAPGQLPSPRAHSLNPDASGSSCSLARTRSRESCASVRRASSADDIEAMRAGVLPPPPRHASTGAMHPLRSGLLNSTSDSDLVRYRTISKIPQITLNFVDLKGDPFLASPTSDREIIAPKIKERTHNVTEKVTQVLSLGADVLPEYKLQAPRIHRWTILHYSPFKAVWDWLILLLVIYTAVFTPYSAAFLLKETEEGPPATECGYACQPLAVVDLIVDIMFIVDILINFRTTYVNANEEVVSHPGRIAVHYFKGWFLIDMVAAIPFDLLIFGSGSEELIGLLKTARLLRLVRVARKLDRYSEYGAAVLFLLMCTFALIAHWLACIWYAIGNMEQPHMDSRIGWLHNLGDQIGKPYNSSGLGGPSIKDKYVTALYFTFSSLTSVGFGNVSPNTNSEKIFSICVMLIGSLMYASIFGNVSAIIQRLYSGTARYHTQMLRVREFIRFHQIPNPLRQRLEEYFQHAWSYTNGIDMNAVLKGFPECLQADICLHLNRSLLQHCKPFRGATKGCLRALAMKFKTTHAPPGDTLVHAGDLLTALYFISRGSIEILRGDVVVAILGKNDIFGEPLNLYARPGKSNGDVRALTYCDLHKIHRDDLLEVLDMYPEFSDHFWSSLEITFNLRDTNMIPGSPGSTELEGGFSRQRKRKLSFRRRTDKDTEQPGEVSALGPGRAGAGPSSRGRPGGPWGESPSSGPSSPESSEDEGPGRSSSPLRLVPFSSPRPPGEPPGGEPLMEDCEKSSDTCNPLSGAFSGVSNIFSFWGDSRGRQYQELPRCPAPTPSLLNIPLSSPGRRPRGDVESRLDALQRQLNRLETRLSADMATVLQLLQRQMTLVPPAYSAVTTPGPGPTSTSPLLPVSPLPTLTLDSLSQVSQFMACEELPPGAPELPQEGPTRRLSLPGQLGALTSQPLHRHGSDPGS

Row | EC50 [1] [nM] | logD [2] | SMILES | inhibition at 10 µM (hERG (KCNH2)) [%] | further results
1 | 2.9 | 3.79 | CC(C)c1noc(N2CCC(N(c3cc(N4CCc5cc(S(C)(=O)=O)ccc54)ncn3)C(F)(F)F)CC2)n1 | – | solubility [3]: < 0.22 µg/mL
2 | 14 | 3.5 | CCN(c1cc(N2CCc3cc(S(C)(=O)=O)ccc32)ncn1)C1CCN(C(=O)OC(C)(C)C)CC1 | 116 | –
3 | 2.5 | 4.1 | CC(C)(C)OC(=O)N1CCC(N(c2cc(N3CCc4cc(S(C)(=O)=O)ccc43)ncn2)C(F)(F)F)CC1 | 13 | –
4 | 2.7 | – | CC(C)c1noc(N2CCC(N(c3cc(OC4CCN(S(C)(=O)=O)CC4)ncn3)C(F)(F)F)CC2)n1 | – | microsomal CLint [4]: 108 µL/min/mg; microsomal CLint [5]: 36 µL/min/mg; solubility [3]: 29 µg/mL (≈ 54.4 µM)
5 | 21 | 3.2 | CN(c1cc(N2CCc3cc(S(C)(=O)=O)ccc32)ncn1)C1CCN(C(=O)OC(C)(C)C)CC1 | 85 | –

Further lines, the molecule ahead of its results:

Row | SMILES | EC50 [1] [nM] | logD [2] | inhibition at 10 µM (hERG (KCNH2)) [%] | further results
6 | CC(C)(C)OC(=O)N1CCC(N(c2cc(OCC3CN(S(C)(=O)=O)C3)ncn2)C(F)(F)F)CC1 | 960 | – | – | –
7 | CC(C)(C)OC(=O)N1CCC(N(CC2CC2)c2cc(N3CCc4cc(S(C)(=O)=O)ccc43)ncn2)CC1 | 51 | 4.1 | 100 | –
8 | CC(C)(C)OC(=O)N1CCC(N(c2cc(O[C@H]3CC[C@H](S(C)(=O)=O)CC3)ncn2)C(F)(F)F)CC1 | 270 | – | – | –
9 | CS(=O)(=O)N1CCC(Oc2cc(N(C3CCN(c4nc(C5CC5)no4)CC3)C(F)(F)F)ncn2)CC1 | 5.4 | – | – | microsomal CLint [4]: 31 µL/min/mg; microsomal CLint [5]: 13 µL/min/mg; solubility [3]: 15 µg/mL (≈ 28.2 µM)
10 | CC(C)(C)OC(=O)N1CCC(N(c2cc(NC3CCN(S(C)(=O)=O)CC3)ncn2)C(F)(F)F)CC1 | 43 | – | – | –
11 | CC(C)(C)OC(=O)N1CCC(Nc2cc(N3CCc4cc(S(C)(=O)=O)ccc43)ncn2)CC1 | 300 | 2.7 | 80 | –
12 | CC(C)(C)OC(=O)N1CCC(N(c2cc(OC3CCN(S(C)(=O)=O)CC3)ncn2)C(F)(F)F)CC1 | 3.6 | – | – | –
13 | CN(c1cc(N(C2CCN(C(=O)OC(C)(C)C)CC2)C(F)(F)F)ncn1)C1CCN(S(C)(=O)=O)CC1 | > 10000 | – | – | –
14 | CCCN(c1cc(N2CCc3cc(S(C)(=O)=O)ccc32)ncn1)C1CCN(C(=O)OC(C)(C)C)CC1 | 18 | 4 | 94 | –
15 | CC(C)c1noc(N2CCC(Oc3cc(N4CCc5cc(N6CCC[C@H](O)C6=O)ccc54)ncn3)CC2)n1 | – | – | – | microsomal CLint [6]: 10 µL/min/mg
16 | COCCN(c1cc(N2CCc3cc(S(C)(=O)=O)ccc32)ncn1)C1CCN(C(=O)OC(C)(C)C)CC1 | 29 | 3.4 | 120 | –
17 | CC(C)(C)OC(=O)N1CCC(N(c2cc(OC3CN(S(C)(=O)=O)C3)ncn2)C(F)(F)F)CC1 | 7100 | – | – | –
18 | CC(C)(F)c1noc(N2CCC(N(c3cc(OC4CCN(S(C)(=O)=O)CC4)ncn3)C(F)(F)F)CC2)n1 | 4.6 | – | 19 | microsomal CLint [4]: 27 µL/min/mg; microsomal CLint [5]: < 1 µL/min/mg; solubility [3]: 21 µg/mL (≈ 38.1 µM); EC50 [7]: 24 nM; EC50 [8]: 4.8 nM; EC50 [9]: 3.8 nM; Vdss [10]: 1.27 L/kg; clearance [11]: 6.22 mL/min/kg; AUC [12]: 1540 ng·h/mL; MRT [13]: 4.05 h; bioavailability [14]: 57%; Activity (Rattus norvegicus [15]): Active; Activity (Rattus norvegicus [16]): Dose-Dependent Effect; microsomal CLint [6]: 27 µL/min/mg
